According to ChEMBL document CHEMBL2417552, “Screen of pseudopeptidic inhibitors of human sirtuins 1-3: two lead compounds with antiproliferative effects in cancer cells” (J Med Chem, 2013):

Legend:
[1] = biological target: T1, NAD-dependent protein deacetylase sirtuin-1 (Homo sapiens) (UniProt Q96EB6); conditions: at 50 µM;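 also: recombinant GST-tagged human SIRT1 enzyme assay with KI177 substrate, fluorescence read 1 h after enzyme addition, inhibition expressed relative to control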
T1 sequence (whole entry): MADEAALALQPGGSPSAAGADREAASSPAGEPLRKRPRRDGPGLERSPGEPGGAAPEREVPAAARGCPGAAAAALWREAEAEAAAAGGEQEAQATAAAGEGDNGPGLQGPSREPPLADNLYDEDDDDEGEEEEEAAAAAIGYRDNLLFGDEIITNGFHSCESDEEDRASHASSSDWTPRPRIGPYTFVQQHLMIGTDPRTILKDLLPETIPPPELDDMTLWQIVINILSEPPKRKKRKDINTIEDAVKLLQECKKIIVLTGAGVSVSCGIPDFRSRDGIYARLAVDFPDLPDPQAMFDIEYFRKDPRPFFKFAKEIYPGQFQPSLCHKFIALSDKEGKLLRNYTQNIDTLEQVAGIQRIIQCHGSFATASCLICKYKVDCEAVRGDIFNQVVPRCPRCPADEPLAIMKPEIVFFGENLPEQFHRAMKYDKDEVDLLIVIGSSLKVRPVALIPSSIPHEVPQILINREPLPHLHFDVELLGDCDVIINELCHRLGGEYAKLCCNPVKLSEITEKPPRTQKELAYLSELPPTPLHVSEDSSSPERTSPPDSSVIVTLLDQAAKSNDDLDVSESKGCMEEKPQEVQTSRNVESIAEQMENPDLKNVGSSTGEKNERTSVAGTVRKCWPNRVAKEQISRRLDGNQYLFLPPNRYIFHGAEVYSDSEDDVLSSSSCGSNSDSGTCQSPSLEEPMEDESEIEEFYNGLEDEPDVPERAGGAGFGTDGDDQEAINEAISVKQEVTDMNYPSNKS

[2] = biological target: T2, NAD-dependent protein deacetylase sirtuin-3, mitochondrial (Homo sapiens) (UniProt Q9NTG7); conditions: at 50 µM;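 also: recombinant His-tagged human SIRT3 with KI179 substrate, fluorescence read after 1 h, inhibition expressed relative to control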
T2 sequence (whole entry): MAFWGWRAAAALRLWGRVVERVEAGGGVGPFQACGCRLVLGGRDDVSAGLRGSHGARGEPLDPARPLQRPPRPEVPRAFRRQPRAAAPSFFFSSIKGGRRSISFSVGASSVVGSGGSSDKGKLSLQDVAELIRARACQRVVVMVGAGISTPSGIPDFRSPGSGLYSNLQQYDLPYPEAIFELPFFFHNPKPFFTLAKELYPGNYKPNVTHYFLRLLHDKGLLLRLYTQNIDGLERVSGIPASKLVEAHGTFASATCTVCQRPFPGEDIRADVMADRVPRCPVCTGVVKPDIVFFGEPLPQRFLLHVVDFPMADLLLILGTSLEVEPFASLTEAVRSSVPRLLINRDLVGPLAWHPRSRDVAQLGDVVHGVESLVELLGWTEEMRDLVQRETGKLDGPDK

[3] = biological target: T3, NAD-dependent protein deacetylase sirtuin-2 (Homo sapiens) (UniProt Q8IXJ6); assay: Inhibition of human recombinant GST-tagged SIRT2 using KI179 as substrate at 50 uM preincubated for 5 mins followed by enzyme addition measured after 1 hr by fluorescence assay relative to control
T3 sequence (whole entry): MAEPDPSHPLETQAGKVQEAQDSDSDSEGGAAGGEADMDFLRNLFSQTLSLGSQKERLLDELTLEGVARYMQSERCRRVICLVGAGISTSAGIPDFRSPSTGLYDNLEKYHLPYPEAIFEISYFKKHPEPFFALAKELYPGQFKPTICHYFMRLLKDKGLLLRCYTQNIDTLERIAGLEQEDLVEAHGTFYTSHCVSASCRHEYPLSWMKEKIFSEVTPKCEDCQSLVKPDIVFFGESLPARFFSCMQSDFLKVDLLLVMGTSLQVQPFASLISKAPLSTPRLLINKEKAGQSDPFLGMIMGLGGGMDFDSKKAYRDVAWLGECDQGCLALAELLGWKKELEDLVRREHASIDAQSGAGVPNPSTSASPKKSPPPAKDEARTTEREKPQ
Procedure, shortened: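 Recombinant GST-SIRT2, Fluor de Lys assay in SIRT assay buffer. Acetylated peptide KI179 at 0.7 Km (Km 198 µM) and NAD+ at 0.9 Km (reported Km 547 µM). Buffer, substrate, NAD+ and compound in DMSO preincubated 5 min at room temperature. Enzyme added to start; 1 h at 37 °C. Developer with 2 mM nicotinamide added; 45 min at 37 °C; fluorescence read. Mean ± SD, ≥3 experiments.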

SMILES | inhibition [1] [%] | inhibition [2] [%] | inhibition [3] [%]
CC(=S)NCCCC[C@H](NC(=O)[C@@H]1CCCN1C(=O)OC(C)(C)C)C(=O)NCCc1cccnc1 | 66 | 68 | 49
CC(=S)NCCCC[C@H](NC(=O)CCc1ccccc1)C(=O)Nc1cccnc1 | 83 | 39 | 21
CC(=S)NCCCC[C@H](NC(=O)OCc1ccccc1)C(=O)NCc1ccccc1 | 91 | 71 | 67
CC(=S)NCCCC[C@H](NC(=O)OCc1ccccc1)C(=O)NCC(O)c1ccccc1 (some centres not stated) | 77 | 45 | 54
CC(=S)NCCCC[C@H](NC(=O)CCCCCc1ccccc1)C(=O)NCc1ccccc1 | 100 | 84 | 71
CC(=S)NCCCC[C@H](NC(=O)CCCCCCc1ccccc1)C(=O)NCc1ccccc1 | 99 | 87 | 74
CC(=S)NCCCC[C@H](NC(=O)CN(C)C)C(=O)Nc1ccccc1 | 62 | 16 | 18
CC(=S)NCCCC[C@H](NC(=O)CCc1cccnc1)C(=O)Nc1ccccc1 | 82 | 44 | 39
CC(=S)NCCCC[C@H](NC(=O)[C@@H]1C[C@@H](O)CN1C(=O)OCc1ccccc1)C(=O)NCc1ccccc1 | 97 | 93 | 87
CC(=S)NCCCC[C@H](NC(=O)OC(C)(C)C)C(=O)NCCc1cccnc1 | 41 | 24 | 28
CC(=S)NCCCC[C@H](NC(=O)CCCCCc1ccccc1)C(=O)NCC(=O)c1ccccc1 | 98 | 82 | 83
CC(=S)NCCCC[C@H](NC(=O)OC(C)(C)C)C(=O)NCC(=O)c1ccccc1 | 91 | 63 | 87
CC(=S)NCCCC[C@H](NC(=O)OCc1ccccc1)C(=O)NCCc1c[nH]c2ccc(OCc3ccccc3)cc12 | 87 | 68 | 79
CC(=S)NCCCC[C@H](NC(=O)[C@@H]1CCCN1C(=O)OC(C)(C)C)C(=O)Nc1ccccc1 | 80 | 45 | 44
CC(=S)NCCCC[C@H](NC(=O)[C@@H]1CCCN1C(=O)OC(C)(C)C)C(=O)NCC(=O)c1ccccc1 | 97 | 76 | 95
CC(=S)NCCCC[C@H](NC(=O)OCc1ccccc1)C(=O)NCC(N)=O | 91 | 77 | 72
CC(=S)NCCCC[C@H](NC(=O)OCc1ccccc1)C(=O)NCCc1c[nH]c2ccccc12 | 85 | 46 | 61
CC(=S)NCCCC[C@H](NC(=O)OCc1ccccc1)C(=O)N[C@@H](C)C(N)=O | 96 | 85 | 86
CC(=S)NCCCC[C@H](NC(=O)[C@@H]1CCCN1)C(=O)Nc1ccccc1 | 86 | 19 | 13
CC(=S)NCCCC[C@H](NC(=O)[C@@H]1C[C@@H](O)CN1C(=O)OCc1ccccc1)C(=O)Nc1ccccc1 | 90 | 69 | 54
CC(=S)NCCCC[C@H](NC(=O)C[C@@H]1NC(=O)[C@H](Cc2ccccc2)NC1=O)C(=O)NCC(=O)c1ccccc1 | 96 | 61 | 73
CC(=S)NCCCC[C@H](NC(=O)OCc1ccccc1)C(=O)NCCc1ccccc1 | 72 | 41 | 52
CC(=S)NCCCC[C@H](NC(=O)CCc1ccccc1F)C(=O)Nc1cccnc1 | 94 | 72 | 74
CC(=S)NCCCC[C@H](NC(=O)CCCc1ccccc1)C(=O)NCC(=O)c1ccccc1 | 98 | 72 | 76
CC(=S)NCCCC[C@H](NC(=O)OCc1ccccc1)C(=O)NCC(=O)c1ccccc1 | 97 | 74 | 94
CC(=S)NCCCC[C@H](NC(=O)CCc1ccccc1)C(=O)NCC(=O)c1ccccc1 | 96 | 68 | 65
CC(=S)NCCCC[C@H](NC(=O)OCc1ccccc1)C(=O)Nc1ccccc1 | 83 | 62 | 81
CC(=S)NCCCC[C@H](NC(=O)OCc1ccccc1)C(=O)Nc1cccnc1 | 84 | 59 | 70
CC(=S)NCCCC[C@H](NC(=O)CCc1cccnc1)C(=O)NCC(=O)c1ccccc1 | 95 | 62 | 58
